Most compounds without a hit are left out; they make up all but 2.1% or so of the library.
CCR6 antagonist – CCR6 (human) receptor antagonism; P51684; CHO-K1 CCR6 PathHunter beta-arrestin, luminescence, CCL20-stimulated; inhibition, % at 20 µM; 0.49% of 340,000 active; AID 493098;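 active = compounds whose inhibition of the agonist-driven luminescence signal at 20 µM reaches about 50%, limit read from the data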;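 also: cells stimulated with CCL20 at 14 nM final; plate controls were DMSO with CCL20 for no effect and DMSO without agonist for full effect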
EBI2 antag – blocks human EBI2 receptor beta-arrestin signaling; EBI2 beta-arrestin recruitment, luminescence, 7a,25-OHC stimulated; inhibition, % at 5 µM; AID 651636; 0.81% of 360,000 active; in the data active = inhibition above about 38%;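 also: enzyme fragment complementation signal reports receptor beta-arrestin coupling in cells; 0% = agonist plus DMSO wells and 100% = wells without agonist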
CXCR6 inh – blocks human CXCR6 beta-arrestin recruitment. CHO-K1 PathHunter CXCR6 beta-arrestin, luminescence. inhibition, % at 20 µM. O00574. 0.36% of 360,000 active; in the data active = inhibition above about 34%, passing the limit was not always enough;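 also: antagonist mode with CXCL16 agonist at 10 nM final; 0% = 10 nM CXCL16 with DMSO and 100% = unstimulated wells without agonist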
APJ antag – APJ receptor antagonism. P35414. CHO-K1 APJ beta-arrestin complementation, luminescence. 0.32% of 330,000 active. AID 2521. inhibition, % at 20 µM;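 active = inhibition above about 40% at 20 µM, limit read from the data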;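 also: cells challenged with 10 nM apelin-13 agonist together with compound; plate controls were apelin-13 plus DMSO wells for no effect and DMSO wells lacking apelin-13 for full effect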
Target sequence (P35414 whole entry, looked up): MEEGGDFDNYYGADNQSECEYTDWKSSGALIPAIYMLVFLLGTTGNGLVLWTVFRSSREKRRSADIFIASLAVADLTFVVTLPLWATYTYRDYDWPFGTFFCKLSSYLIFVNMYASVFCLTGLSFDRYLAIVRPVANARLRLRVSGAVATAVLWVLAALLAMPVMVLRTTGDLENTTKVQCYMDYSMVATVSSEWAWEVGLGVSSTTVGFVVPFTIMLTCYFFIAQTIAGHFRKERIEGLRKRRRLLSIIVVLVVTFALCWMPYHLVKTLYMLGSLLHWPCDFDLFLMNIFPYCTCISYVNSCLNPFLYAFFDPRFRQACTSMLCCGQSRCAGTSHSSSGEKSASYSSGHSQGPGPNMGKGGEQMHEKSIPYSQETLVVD
APJ agonist – agonists of human APJ apelin receptor | activation, % at 20 µM | 0.11% of 330,000 active | P35414 | CHO-K1 APJ PathHunter beta-arrestin, luminescence; 0% DMSO wells, 100% apelin;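 active = activation more than six SD over the plate average, tested at 20 µM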;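 also: 0% = DMSO alone and 100% = apelin-13 at 10 nM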
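Assay system: CHO-K1 APJ beta-arrestin complementation cell line / Compound: single test compound dose, 20 µM final, 1% DMSO / Times: overnight seeding, 90 min compound at 25 °C, 1 h detection / Technique: beta-gal luminescence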
HTR2A ag – mouse HTR2A agonism via beta-arrestin recruitment; CHO-K1 mHTR2A beta-arrestin complementation, luminescence; percent of 30 µM serotonin response; activation, % at 7.6 µM; 0.66% of 360,000 active;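 active = activation above a run cutoff, the mean activation of all tested compounds plus 3 SD, cut at about 14% in these data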;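 also: 0% = plate median of compound wells and 100% = 30 µM serotonin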
EBI2 conf – EBI2 (human) antagonism, single concentration confirmation; shares compounds with EBI2 antag; EBI2 beta-arrestin luminescence, 7a,25-OHC antagonism; inhibition, % at 5 µM; 29% of 2,400 active; AID 651997;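 active = inhibition of at least 50%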
EBI2 agonist – counter-screen for EBI2 antagonists: EBI2 agonist activity; activation, % at 5 µM; 2,400 tested, under 10 active; AID 652000; shares compounds with EBI2 antag; EBI2-expressing cells, agonist mode, luminescence, 60 min; 0% vehicle, 100% 7α,25-dihydroxycholesterol control;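 active = activation of at least 50%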
bGal counter – counter-screen for EBI2 antagonists: E. coli beta-galactosidase inhibition | shares compounds with EBI2 antag | purified beta-galactosidase, luminescent Galacton Star, 15 min | inhibition, % at 5 µM | 1% of 2,400 active | AID 652176;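 active = replicate-average signal at least 3 plate SD below neutral wells, shown as high inhibition, flagging enzyme-inhibiting false positives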;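 also: 0% = DMSO wells with enzyme and 100% = wells lacking enzyme; higher means stronger loss of beta-gal luminescence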
Numbers without * were called inactive; . = no result given.

SMILES	CCR6 antagonist	EBI2 antag	CXCR6 inh	APJ antag	APJ agonist	HTR2A ag	EBI2 conf	EBI2 agonist	bGal counter
Cc1nonc1C(=O)N1CCCC(N2CCN(c3ccc(F)cc3)CC2)C1 (stereo unspecified)	3	11	-4	-58	-2	-1	.	.	.
Cc1ccccc1-n1c(=O)cc(N2CCCCCC2)[nH]c1=O	5	-7	-2	2	-2	1	.	.	.
Cc1ccc(C)c(N2CCN(C(=O)c3csc4ccccc34)CC2)c1	15	48*	2	19	-5	-2	32	1	3
CCCc1nc2ccc(Br)cn2c1Cc1ccccc1OC	.	-6	2	.	.	3	.	.	.
Cc1ccc2c(c1)N(C(=O)CCC(=O)Nc1ccccc1Cl)CC(C)O2 (stereo unspecified)	-6	-2	-2	-6	-6	-5	.	.	.
COc1ccc(-c2cn3nc(SCC(=O)NCC4CCCO4)ccc3n2)cc1 (stereo unspecified)	1	67*	-2	22	0	7	38	-1	-17
Cc1cccn2c(=O)c3cc(C(=O)NC4CCCC4)n(C)c3nc12	9	-7	-11	-13	3	-1	.	.	.
CC(C)N(C(=O)CN1CCC(c2nc3ccccc3[nH]2)CC1)C(C)C	11	3	-3	11	-2	4	.	.	.
CC(C)C[C@H]1COc2cc(N3CCC[C@@H]3CO)ccc2S(=O)(=O)N1	.	-3	-8	.	.	-2	.	.	.
CCCCCCCCn1c(N2CCN(c3cccc(Cl)c3)CC2)nc2c1c(=O)[nH]c(=O)n2C	18	26	5	19	-4	-1	.	.	.
CN1CCN(C(=O)c2cc3sc4ccccc4c3s2)CC1	13	95*	2	-12	-4	-9	70*	-1	-12
Cc1ccn(CC(=O)N2CCCC(Nc3ccc(F)c(F)c3)C2)n1 (stereo unspecified)	11	-11	0	-4	4	1	.	.	.
Cc1cccc(N(CC(=O)NCCSc2nc3ccccc3s2)S(=O)(=O)c2ccccc2)c1	.	.	.	3	-1	.	.	.	.
O=C(Nc1ccc(Oc2ccccc2)nc1)C1CCN(Cc2ccco2)CC1	18	3	-5	-9	3	0	.	.	.
COC(=O)c1ccc2[nH]c3c(c2c1)CC(C)CC3 (stereo unspecified)	-15	50*	-9	14	2	-1	44	-1	-12
O=C(Nc1cccc(S(=O)(=O)N2CCCCCC2)c1)C1CCN(C(=O)c2ccc(Cl)cc2)CC1	20	52*	-10	11	-2	-8	30	-1	7
CCN(CC)c1ccc(/C=N/N(c2ccccc2)c2ccccc2)c(O)c1	-13	32	-12	-26	6	-4	.	.	.
CSc1ccc(/C=C/C(=O)N2CCN(c3ccccn3)CC2)cc1	10	93*	-3	3	-1	-2	81*	0	-15
COc1cccc(OCCNc2cc(N3CCCCC3)ccc2[N+](=O)[O-])c1	24	61*	28	24	-6	2	46	0	6
CC(C)(C)S(=O)N1Cc2cc(C(=O)NCc3ccc4c(c3)OCO4)nc(-c3cccc(-c4ccccc4)c3)c2[C@@H]1CCO (stereo partly specified)	.	46*	4	.	.	-1	23	-1	6
O=C(c1cc2c(s1)-c1ccccc1OC2)N1CCN(c2ccccn2)CC1	14	45*	3	-55	-3	-1	34	0	-7
